Values after ≈ are worked out from the molar mass of the structure shown. Active and inactive are the calls of the source. No cut-off for these calls is given here.
Key:
[1] = test system: Candida albicans; assay: Antifungal activity against Candida albicans MTCC 183 after 48 hrs by broth microdilution method; format: functional; settings: MTCC 183, 48 h
Method in brief: (§1)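 Broth microdilution per NCCLS guidelines in MOPS-buffered RPMI 1640; starting inoculum 1-5 x 10^3 CFU/mL; plates incubated at 35 °C; MIC recorded after 48 h; fluconazole as reference; experiments repeated three times.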

[2] = test system: Candida albicans; assay: Antifungal activity against Candida albicans ATCC 66027 after 48 hrs by broth microdilution method; format: functional; settings: ATCC 66027, 48 h; method in brief: as §1
[3] = test system: Candida albicans; assay: Antifungal activity against Candida albicans ATCC 14053 after 48 hrs by broth microdilution method; format: functional; settings: ATCC 14053, 48 h; method in brief: as §1
[4] = test system: Candida parapsilosis; assay: Antifungal activity against Candida parapsilosis ATCC 22019 after 48 hrs by broth microdilution method; format: functional; settings: Lodderomyces parapsilosis, ATCC 22019, 48 h; method in brief: as §1
[5] = test system: Candida albicans; assay: Antifungal activity against Candida albicans patient isolate after 48 hrs by broth microdilution method; format: functional; method in brief: as §1
[6] = test system: Candida albicans; assay: Antifungal activity against Candida albicans ATCC 10231 after 48 hrs by broth microdilution method; format: functional; settings: ATCC 10231, 48 h; method in brief: as §1
[7] = test system: Trichomonas vaginalis; assay: Antitrichomonas activity against metronidazole-susceptible Trichomonas vaginalis assessed as decrease in cell viability after 48 hrs by trypan blue exclusion method; format: functional
[8] = test system: Trichomonas vaginalis; assay: Potency index, ratio of metronidazole MIC to test compound MIC for metronidazole-resistant Trichomonas vaginalis CDC085 ATCC 50143; format: functional
[9] = Selectivity index, ratio of IC50 for human HeLa cells to MIC for metronidazole-resistant Trichomonas vaginalis CDC085 ATCC 50143; format: toxicity; settings: read-out: Selectivity Index
[10] = test system: Sporothrix schenckii; assay: Antifungal activity against Sporothrix schenckii after 48 hrs by broth microdilution method; format: functional; method in brief: as §1
[11] = test system: Nakaseomyces glabratus; assay: Antifungal activity against Candida glabrata ATCC 2001 after 48 hrs by broth microdilution method; format: functional; settings: ATCC 2001, 48 h; method in brief: as §1
[12] = test system: Plasmodium falciparum; assay: Antimalarial activity against chloroquine-sensitive Plasmodium falciparum 3D7 infecetd in RBC after 72 hrs by SYBR Green dye-based fluorescence assay; format: functional, organism-based; settings: 3D7, Erythrocyte
[13] = test system: Plasmodium falciparum; assay: Antimalarial activity against chloroquine-resistant Plasmodium falciparum K1 infecetd in RBC after 72 hrs by SYBR Green dye-based fluorescence assay; format: functional, organism-based; settings: K1, Erythrocyte
[14] = Selectivity index, ratio of IC50 for human HeLa cells to MIC for metronidazole-susceptible Trichomonas vaginalis; format: toxicity; settings: read-out: Selectivity Index
[15] = test system: Trichophyton mentagrophytes; assay: Antifungal activity against Trichophyton mentagrophytes after 48 hrs by broth microdilution method; format: functional; method in brief: as §1
[16] = test system: Trichomonas vaginalis; assay: Potency index, ratio of metronidazole MIC to test compound MIC for metronidazole-susceptible Trichomonas vaginalis; format: functional
[17] = test system: Trichomonas vaginalis; assay: Antitrichomonas activity against metronidazole-resistant Trichomonas vaginalis CDC085 ATCC 50143 assessed as decrease in cell viability after 48 hrs by trypan blue exclusion method; format: functional; settings: CDC085 ATCC 50143, 48 h
[18] = test system: Cryptococcus neoformans; assay: Antifungal activity against Cryptococcus neoformans after 48 hrs by broth microdilution method; format: functional; method in brief: as §1
[19] = test system: HeLa; assay: Cytotoxicity against human HeLa cells after 24 hrs by MTT assay; format: cell-based
[20] = test system: Rattus norvegicus; assay: Volume of distribution at steady state in Sprague-Dawley rat at 50 mg/kg, po measured up to 24 hrs by LC-MS/MS analysis; format: ADME, organism-based; settings: in vivo
Method in brief: (§2)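 Male rats fasted 12-16 h before dosing (n = 4 per time point). Each received a single 50 mg/kg oral dose as a 12.5 mg/mL suspension in 1% w/v gum acacia in water, given by feeding needle. Serum was sampled up to 24 h, cleaned up by protein precipitation and assayed by LC-MS/MS (MRM, phenacetin internal standard, linear 1-200 ng/mL). Parameters were derived by non-compartmental analysis.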

[21] = test system: Rattus norvegicus; assay: Clearance in Sprague-Dawley rat at 50 mg/kg, po measured up to 24 hrs by LC-MS/MS analysis; format: ADME, organism-based; settings: in vivo; method in brief: as §2
[22] = Elimination half life in Sprague-Dawley rat at 50 mg/kg, po measured up to 24 hrs by LC-MS/MS analysis; format: ADME, organism-based; settings: in vivo, read-out: beta t1/2 (converted); method in brief: as §2
[23] = Cmax in Sprague-Dawley rat at 50 mg/kg, po measured up to 24 hrs by LC-MS/MS analysis; format: ADME, organism-based; design: dose 50 mg/kg, route oral; settings: in vivo; method in brief: as §2
[24] = test system: Trichomonas vaginalis; assay: Antitrichomonas activity against metronidazole-susceptible Trichomonas vaginalis infected in mouse assessed as growth of abscess at 50 to 100 mg/kg, po administered for […] post last dose (reference value: 96.55 mm'2); format: functional
[25] = test system: Trichomonas vaginalis; assay: Antitrichomonas activity against metronidazole-susceptible Trichomonas vaginalis infected in mouse assessed as growth of abscess at 50 mg/kg, po administered for 7 days measured on day 7 post last dose (reference value: 96.5 mm'2); format: functional
[26] = test system: Trichomonas vaginalis; assay: Selectivity ratio of MIC for metronidazole-resistant Trichomonas vaginalis CDC085 ATCC 50143 to MIC for metronidazole-susceptible Trichomonas vaginalis; format: functional
[27] = test system: Rattus norvegicus; assay: AUClast in Sprague-Dawley rat at 50 mg/kg, po measured up to 24 hrs by LC-MS/MS analysis; format: ADME, organism-based; design: time < 24 hr, dose 50 mg/kg, route oral; settings: in vivo; method in brief: as §2
[28] = test system: Trichomonas vaginalis; assay: Antitrichomonas activity against metronidazole-susceptible Trichomonas vaginalis infected in mouse assessed as growth of abscess at 100 mg/kg, po administered for 7 days measured on day 7 post last dose (reference value: 96.5 mm'2); format: functional
[29] = Tmax in Sprague-Dawley rat at 50 mg/kg, po measured up to 24 hrs by LC-MS/MS analysis; format: ADME, organism-based; settings: in vivo; method in brief: as §2
[30] = test system: Trichomonas vaginalis; assay: Inhibition of free sulfhydryl group in Trichomonas vaginalis at MIC after 24 hrs by mBBr dye-based fluorescence microscopic method
Method in brief: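 Cells were pelleted (700 xg, 10 min, 4°C) and washed in PBS. They were then labelled in the dark with a fluorometric thiol detector prediluted 100x. Imaging used epifluorescence microscopy through a UV-1A filter, with the same exposure for all samples, and was assessed qualitatively.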

Row | Compound | MIC [1] [µM] | MIC [2] [µM] | MIC [3] [µM] | MIC [4] [µM] | MIC [5] [µM] | MIC [6] [µM] | MIC [7] [µM] | Ratio [8] | selectivity ratio [9] | MIC [10] [µM] | MIC [11] [µM] | IC50 [12] [µM] | IC50 [13] [µM] | selectivity ratio [14] | MIC [15] [µM] | Ratio [16] | MIC [17] [µM] | MIC [18] [µM] | IC50 [19] [µM] | other results
1 | CN(C)C(=S)SC(=S)N1CCN(C(=O)c2ccco2)CC1 | 72.9 (≈ 25 µg/mL) | 72.9 (≈ 25 µg/mL) | 146 (≈ 50.1 µg/mL) | 146 (≈ 50.1 µg/mL) | 146 (≈ 50.1 µg/mL) | 146 (≈ 50.1 µg/mL) | 18.2 (≈ 6.26 µg/mL) | 1.3 - 9.5 | 16 | 72.9 (≈ 25 µg/mL) | 146 (≈ 50.1 µg/mL) | 0.79 | 1.76 | 130 | 72.9 (≈ 25 µg/mL) | 1 - 3.8 | 146 (≈ 50.1 µg/mL) | 146 (≈ 50.1 µg/mL) | 2380 | –
2 | CN(C)C(=S)SC(=S)N1CCN(C(=O)OC(C)(C)C)CC1 | 143 (≈ 49.9 µg/mL) | 71.4 (≈ 25 µg/mL) | 143 (≈ 49.9 µg/mL) | 143 (≈ 49.9 µg/mL) | 143 (≈ 49.9 µg/mL) | 143 (≈ 49.9 µg/mL) | 17.9 (≈ 6.24 µg/mL) | 1.3 - 9.5 | 18 | 143 (≈ 49.9 µg/mL) | 143 (≈ 49.9 µg/mL) | 0.78 | 1.74 | 73 | 143 (≈ 49.9 µg/mL) | 1 - 3.8 | 71.4 (≈ 25 µg/mL) | 143 (≈ 49.9 µg/mL) | 1310 | –
3 | CN(C)C(=S)SC(=S)N1CCN(c2ncccn2)CC1 | 76.5 (≈ 25 µg/mL) | 38.2 (≈ 12.5 µg/mL) | 153 (≈ 50.1 µg/mL) | 153 (≈ 50.1 µg/mL) | 153 (≈ 50.1 µg/mL) | 153 (≈ 50.1 µg/mL) | 4.77 (≈ 1.56 µg/mL) | 9.5 | 131 | 153 (≈ 50.1 µg/mL) | 153 (≈ 50.1 µg/mL) | 0.76 | 1.85 | 1050 | 153 (≈ 50.1 µg/mL) | 3.8 | 38.2 (≈ 12.5 µg/mL) | 153 (≈ 50.1 µg/mL) | > 5000 | Vdss [20]: 12.6 L/kg; CL [21]: 81.7 mL/min/kg; half-life [22]: 2.6 h; Cmax [23]: 47.1 ng/mL; Activity [24]: 1 - 2.5 mm2; Activity [25]: 1.57 mm2; selectivity ratio [26]: 8; AUClast [27]: 140.5 ng·h/mL; Activity [28]: 0.79 mm2; Tmax [29]: 2 h; inhibition [30]: Active
4 | CN(C)C(=S)SC(=S)N1CCN(C(=O)NC2CCCCC2)CC1 | > 133 | > 133 | > 133 | 133 (≈ 49.9 µg/mL) | > 133 | > 133 | 133 (≈ 49.9 µg/mL) | 1.3 - 11.2 | > 18 | 133 (≈ 49.9 µg/mL) | > 133 | – | – | > 37 | 133 (≈ 49.9 µg/mL) | – | 267 (≈ 99.9 µg/mL) | > 133 | > 5000 | –
5 | CN(C)C(=S)SC(=S)N1CCCCCC1 | 47.7 (≈ 12.5 µg/mL) | 23.9 (≈ 6.26 µg/mL) | 11.9 (≈ 3.12 µg/mL) | 23.9 (≈ 6.26 µg/mL) | 23.9 (≈ 6.26 µg/mL) | 23.9 (≈ 6.26 µg/mL) | 95.4 (≈ 25 µg/mL) | 1.5 - 3.8 | > 26 | 23.9 (≈ 6.26 µg/mL) | 11.9 (≈ 3.12 µg/mL) | – | – | > 52 | 23.9 (≈ 6.26 µg/mL) | – | 191 (≈ 50.1 µg/mL) | 47.7 (≈ 12.5 µg/mL) | > 5000 | –
6 | CCOC(=O)N1CCN(C(=S)SC(=S)N(C)C)CC1 | 156 (≈ 50.1 µg/mL) | 38.9 (≈ 12.5 µg/mL) | 156 (≈ 50.1 µg/mL) | 156 (≈ 50.1 µg/mL) | 156 (≈ 50.1 µg/mL) | > 156 | 77.9 (≈ 25 µg/mL) | 1.3 - 9.5 | 3 | 77.9 (≈ 25 µg/mL) | 156 (≈ 50.1 µg/mL) | – | – | 6 | 77.9 (≈ 25 µg/mL) | – | 156 (≈ 50.1 µg/mL) | 156 (≈ 50.1 µg/mL) | 530 | –
7 | CN(C)C(=S)SC(=S)N1CCN(c2ccccc2)CC1 | > 153 | > 153 | > 153 | 76.7 (≈ 25 µg/mL) | 38.3 (≈ 12.5 µg/mL) | > 153 | 38.3 (≈ 12.5 µg/mL) | 1.3 - 9.5 | 21 | 76.7 (≈ 25 µg/mL) | > 153 | – | – | 42 | 76.7 (≈ 25 µg/mL) | – | 76.7 (≈ 25 µg/mL) | 76.7 (≈ 25 µg/mL) | 1610 | –
8 | CN(C)C(=S)SC(=S)N1CCN(C(=S)NC2CCCCC2)CC1 | > 128 | > 128 | > 128 | 128 (≈ 50 µg/mL) | > 128 | > 128 | 32 (≈ 12.5 µg/mL) | 1.3 - 11.2 | > 79 | 128 (≈ 50 µg/mL) | > 128 | – | – | > 161 | 128 (≈ 50 µg/mL) | – | 63.9 (≈ 25 µg/mL) | > 128 | > 5000 | –
9 | CN(C)C(=S)SC(=S)N1CCN(C(=S)Nc2ccccc2)CC1 | > 130 | > 130 | > 130 | > 130 | > 130 | > 130 | 8.1 (≈ 3.12 µg/mL) | 11.4 | > 154 | 130 (≈ 50 µg/mL) | > 130 | 0.72 | 1.66 | > 617 | 130 (≈ 50 µg/mL) | 2.2 | 32.5 (≈ 12.5 µg/mL) | > 130 | > 5000 | –
10 | Cc1ncc([N+](=O)[O-])n1CCO [METRONIDAZOLE] | – | – | – | – | – | – | 18.2 (≈ 3.12 µg/mL) | – | > 13 | – | – | – | – | > 277 | – | – | 365 (≈ 62.6 µg/mL) | – | > 5000 | Activity [25]: 2.35 mm2
11 | CN(C)C(=S)SC(=S)N1CCN(C(=S)NCc2ccccc2)CC1 | > 125 | > 125 | > 125 | > 125 | > 125 | > 125 | 125 (≈ 50 µg/mL) | 1.3 - 11.2 | > 20 | 125 (≈ 50 µg/mL) | > 125 | – | – | > 40 | 125 (≈ 50 µg/mL) | – | 251 (≈ 99.9 µg/mL) | > 125 | > 5000 | –
